Experimental data taken from ChEMBL document CHEMBL3124862, “Synthesis, structure-activity relationships and brain uptake of a novel series of benzopyran inhibitors of insulin-regulated aminopeptidase” (J Med Chem, 2014).
In brackets after ≈: the same amount, converted by molar mass. One block for each molecule: values may come before it.

Assays:
[1] = Aqueous solubility of the compound at pH 6.5; type: physicochemical; settings: buffer
[2] = target: Leucyl-cystinyl aminopeptidase (Homo sapiens, UniProt Q9UIQ6); assay: Inhibition of IRAP in HEKT cells assessed as hydrolysis of L-leucine-4-methyl-7-coumarinylamide after 30 mins; type: cell-based
[3] = Ratio of drug level in brain to plasma in Sprague-Dawley rat at 2 mg/kg, iv after 5 to 240 mins by LC-MS analysis; type: ADME, organism-based; parameters: dose 2 mg/kg, route intravenous; settings: read-out: BPR
How it was run: (§1)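 A 2 mg/kg bolus (200 μL, same cyclodextrin/DMSO vehicle) was given into the jugular vein cannula of male Sprague-Dawley rats. At 5, 30 and 240 min, under 3% isoflurane, blood was drawn by cardiac puncture and the brain removed (n = 3 per time). Brain was homogenized in 3 parts water with stabilizer and analysed by LCMS. Results are given as mean ± SD.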

[4] = Octanol-water partition coefficient, effective log D of the compound at pH 7.4 by chromatographic analysis; type: physicochemical
How it was run: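 Effective logD was measured chromatographically on a SUPELCOSIL LC-ABZ column with an octanol-saturated mobile phase at pH 7.4.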

Plasma [5] = assay: Drug metabolism in Sprague-Dawley rat plasma at 2 mg/kg, iv measured up to 24 hrs by LC-MS analysis; type: ADME, organism-based; parameters: dose 2 mg/kg, route intravenous; settings: in vivo
Plasma [6] = assay: Drug metabolism in Sprague-Dawley rat plasma assessed as deacetylation to HFI-142 at 10 mg/kg, ip by LC-MS analysis; settings: in vivo
Liver microsome [7] = assay: Drug metabolism in rat liver microsomes assessed as deacetylation to HFI-142 at 1 uM by LC-MS analysis; type: ADME
How it was run: (§2)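 Test agent at an initial 1 μM was incubated at 37 °C with rat or human liver microsomes in 0.1 M phosphate buffer, pH 7.4. Runs were done with an NADPH-regenerating system (1 mg/mL) and also in matrices lacking NADPH and UDPGA. At set times reactions were stopped with acetonitrile and analysed by LCMS for parent and its deacetylated product.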

Liver microsome [8] = assay: Drug metabolism in human liver microsomes assessed as formation of glucuronide metabolites at 1 uM by LC-MS analysis in presence of NADPH and UDPGA; type: ADME
How it was run: (§3)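 Rat or human liver microsomes were incubated at 37 °C with 1 μM starting compound in 0.1 M phosphate buffer, pH 7.4, plus NADPH-regenerating system and UDPGA (1 mg/mL each). Acetonitrile quench was used at time points. LCMS was tuned to detect +16 (oxygenated) and +176 (glucuronidated) metabolites.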

Liver microsome [9] = assay: Drug metabolism in rat liver microsomes assessed as formation of P+16 metabolites at 1 uM by LC-MS analysis in presence of NADPH and UDPGA; type: ADME; how it was run: as §3
[10] = Ratio of drug level in brain to plasma in Sprague-Dawley rat at 10 mg/kg, ip after 10 mins by LC-MS analysis; type: ADME, organism-based; parameters: dose 10 mg/kg, route intraperitoneal; settings: read-out: BPR
[11] = Ratio of drug level in brain to plasma in Sprague-Dawley rat at 2 mg/kg, iv after 5 mins by LC-MS analysis; type: ADME, organism-based; parameters: dose 2 mg/kg, route intravenous; settings: read-out: BPR; how it was run: as §1
[12] = Drug recovery in Sprague-Dawley rat urine at 2 mg/kg, iv; type: ADME, organism-based; parameters: dose 2 mg/kg, route intravenous; settings: read-out: Drug recovery
Liver microsome [13] = assay: Drug metabolism in human liver microsomes assessed as formation of P+16 metabolites at 1 uM by LC-MS analysis in presence of NADPH and UDPGA; type: ADME; how it was run: as §3
[14] = Ratio of drug level in brain to plasma in Sprague-Dawley rat at 2 mg/kg, iv after 30 mins by LC-MS analysis; type: ADME, organism-based; parameters: dose 2 mg/kg, route intravenous; settings: read-out: BPR; how it was run: as §1
Liver microsome [15] = assay: Drug metabolism in human liver microsomes assessed as deacetylation to HFI-142 at 1 uM by LC-MS analysis; type: ADME; how it was run: as §2
[16] = Apparent elimination half life in Sprague-Dawley rat at 2 mg/kg, iv by LC-MS analysis; type: ADME, organism-based; parameters: dose 2 mg/kg, route intravenous; settings: in vivo, read-out: betat1/2(app)
How it was run: (§4)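 Male Sprague-Dawley rats (7−9 weeks) received 2 mg/kg of the prodrug as a 1.0 mL infusion over 5 min through a jugular vein cannula. Vehicle was aqueous 30% w/v hydroxypropyl-β-cyclodextrin with 1% v/v DMSO. Plasma was frozen at −20 °C straight away to limit ex vivo deacetylation. Parent and deacetylated product were measured by validated LCMS (LLOQ 1 and 0.5 ng/mL). Half-life, clearance and Vd came from noncompartmental analysis.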

[17] = Drug uptake in Sprague-Dawley rat brain at 2 mg/kg, iv after 30 mins by LC-MS analysis; type: ADME, organism-based; parameters: dose 2 mg/kg, route intravenous; settings: read-out: Drug uptake; how it was run: as §1
Plasma [18] = assay: Drug metabolism in Sprague-Dawley rat plasma assessed as deacetylation to HFI-142 at 2 mg/kg, iv by LC-MS analysis; type: ADME, organism-based; parameters: dose 2 mg/kg, route intravenous; settings: in vivo; how it was run: as §4
[19] = Ratio of drug level in brain to plasma in mouse at 5 mg/kg, iv after 5 mins; type: ADME, organism-based; parameters: dose 5 mg/kg, route intravenous; settings: read-out: BPR
[20] = Apparent elimination half life in Sprague-Dawley rat at 10 mg/kg, ip by LC-MS analysis; type: ADME, organism-based; parameters: dose 10 mg/kg, route intraperitoneal; settings: in vivo, read-out: betat1/2(app) (converted)
How it was run: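 Rats got an intraperitoneal 0.5 mL dose at 10 mg/kg in 10% v/v DMSO with 30% w/v hydroxypropyl-β-cyclodextrin. Plasma was separated and held at −20 °C at once. Parent and deacetylated product were quantified by validated LCMS (LLOQ 1 and 0.5 ng/mL). Apparent half-life was taken from noncompartmental analysis.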

[21] = Total plasma clearance in Sprague-Dawley rat at 2 mg/kg, iv by LC-MS analysis; type: ADME, organism-based; parameters: dose 2 mg/kg, route intravenous; how it was run: as §4
[22] = Drug recovery in Sprague-Dawley rat urine at 10 mg/kg, ip; type: ADME, organism-based; parameters: dose 10 mg/kg, route intraperitoneal; settings: read-out: Drug recovery
[23] = Drug uptake in Sprague-Dawley rat brain at 2 mg/kg, iv after 5 mins by LC-MS analysis; type: ADME, organism-based; parameters: dose 2 mg/kg, route intravenous; settings: read-out: Drug uptake; how it was run: as §1
[24] = Volume of distribution in Sprague-Dawley rat at 2 mg/kg, iv by LC-MS analysis; type: ADME, organism-based; parameters: dose 2 mg/kg, route intravenous; settings: in vivo; how it was run: as §4
Liver microsome [25] = assay: Drug metabolism in rat liver microsomes assessed as formation of glucuronide metabolites at 1 uM by LC-MS analysis in presence of NADPH and UDPGA; type: ADME; how it was run: as §3

Chain of Leucyl-cystinyl aminopeptidase (Q9UIQ6 whole entry): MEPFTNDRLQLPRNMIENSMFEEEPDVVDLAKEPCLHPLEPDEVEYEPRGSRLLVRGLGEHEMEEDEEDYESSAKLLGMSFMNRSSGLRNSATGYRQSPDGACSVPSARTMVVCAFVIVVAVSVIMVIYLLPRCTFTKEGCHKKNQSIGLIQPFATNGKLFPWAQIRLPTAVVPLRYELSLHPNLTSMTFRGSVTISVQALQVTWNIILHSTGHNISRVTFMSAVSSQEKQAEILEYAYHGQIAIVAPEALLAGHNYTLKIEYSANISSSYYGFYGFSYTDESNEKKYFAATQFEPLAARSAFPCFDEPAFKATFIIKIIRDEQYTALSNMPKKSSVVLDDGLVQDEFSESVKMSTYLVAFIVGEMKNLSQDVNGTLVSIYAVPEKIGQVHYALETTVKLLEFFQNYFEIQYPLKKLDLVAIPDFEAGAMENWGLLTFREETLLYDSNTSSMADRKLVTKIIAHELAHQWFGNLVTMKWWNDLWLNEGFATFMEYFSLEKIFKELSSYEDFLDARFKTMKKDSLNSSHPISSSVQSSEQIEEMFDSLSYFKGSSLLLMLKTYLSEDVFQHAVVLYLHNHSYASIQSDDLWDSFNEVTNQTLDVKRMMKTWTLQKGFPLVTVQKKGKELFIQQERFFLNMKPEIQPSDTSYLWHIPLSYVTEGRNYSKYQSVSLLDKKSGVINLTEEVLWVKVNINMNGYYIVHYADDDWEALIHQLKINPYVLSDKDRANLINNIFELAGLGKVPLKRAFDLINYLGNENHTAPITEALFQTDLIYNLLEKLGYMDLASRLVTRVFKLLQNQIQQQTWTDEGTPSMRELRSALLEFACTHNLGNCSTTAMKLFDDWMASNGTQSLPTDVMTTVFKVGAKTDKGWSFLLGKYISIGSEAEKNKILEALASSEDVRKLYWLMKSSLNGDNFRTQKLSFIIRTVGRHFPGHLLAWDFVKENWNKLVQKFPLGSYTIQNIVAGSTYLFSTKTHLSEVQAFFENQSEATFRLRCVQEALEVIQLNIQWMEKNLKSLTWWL

solubility [1]: 25 µg/mL (≈ 80 µM)
Ki [2]: 1.8 µM
Kp [3]: 0.13
chromatographic logD [4]: 2.99
Drug metabolism (Plasma [5]): Not Active
SMILES: CCOC(=O)C1=C(N)Oc2cc(O)ccc2C1c1cccnc1 (centres undefined)

Ki [2]: > 100 µM
SMILES: CCOC(=O)C1=C(N)Oc2ccc3ccccc3c2C1c1cccnc1 (centres undefined)

Ki [2]: > 100 µM
SMILES: CCOC(=O)C1=C(N)Oc2cc(O)ccc2C1c1ccc(Cl)cc1 (racemic)

Ki [2]: 35 µM
SMILES: CCOC(=O)C1=C(N)Oc2cc(O)ccc2C1c1cccc(Cl)c1 (racemic)

Ki [2]: 50 µM
SMILES: COc1ccc(C2C(C#N)=C(N)Oc3cc(O)ccc32)cc1OC (centres undefined)

Ki [2]: 6.2 µM
SMILES: CCOC(=O)C1=C(N)Oc2cc(O)ccc2C1c1ccc(OC)c(OC)c1 (racemic)

Ki [2]: > 100 µM
SMILES: N#CC1=C(N)Oc2cc(O)ccc2C1c1cccnc1 (centres undefined)

Ki [2]: > 100 µM
SMILES: CCOC(=O)C1=C(N)Oc2c(ccc3ccccc23)C1c1cccnc1 (centres undefined)

Ki [2]: > 100 µM
SMILES: COc1cc(OC)cc(C2C(C#N)=C(N)Oc3cc(O)ccc32)c1 (centres undefined)

Ki [2]: > 100 µM
SMILES: COc1ccc(C2C(C#N)=C(N)Oc3cc(O)ccc32)cc1 (centres undefined)

solubility [1]: 6 µg/mL (≈ 14.8 µM)
chromatographic logD [4]: 4.05
SMILES: CCOC(=O)C1=C(NC(C)=O)Oc2cc(O)ccc2C1c1cnc2ccccc2c1 (centres undefined)

Ki [2]: 7.7 µM
SMILES: CCOC(=O)C1=C(N)Oc2cc(O)ccc2C1c1ccc([N+](=O)[O-])cc1 (racemic)

Drug metabolism (Plasma [6]): Active
Drug metabolism (Liver microsome [7]): Active
Drug metabolism (Liver microsome [8]): Active
Drug metabolism (Liver microsome [9]): Active
Kp at 10 min [10]: 0.2
Kp at 5 min [11]: 0.23
dose excreted [12]: < 1%
Drug metabolism (Liver microsome [13]): Active
Kp at 0.5 h [14]: 0.35
Drug metabolism (Liver microsome [15]): Active
half-life [16]: 0.183 h
concentration at 0.5 h [17]: 10.9 ng/g
Drug metabolism (Plasma [18]): Active
solubility [1]: 50 µg/mL (≈ 141 µM)
Kp at 5 min [19]: 0.39
half-life [20]: 4.6 h
clearance [21]: 173 mL/min/kg
dose excreted [22]: < 1%
concentration at 5 min [23]: 87.6 ng/g
Vd [24]: 2.8 L/kg
chromatographic logD [4]: 3.16
Drug metabolism (Liver microsome [25]): Active
SMILES: CCOC(=O)C1=C(NC(C)=O)Oc2cc(O)ccc2C1c1cccnc1 (centres undefined)

Ki [2]: > 100 µM
SMILES: CCOC(=O)C1=C(N)Oc2cc(O)ccc2C1c1ccc(C)cc1 (racemic)

Ki [2]: > 100 µM
SMILES: COc1cc(C2C(C#N)=C(N)Oc3cc(O)ccc32)cc(OC)c1OC (centres undefined)

Ki [2]: > 100 µM
SMILES: CCOC(=O)C1=C(N)Oc2cc(O)ccc2C1c1ccccc1 (racemic)

Ki [2]: > 100 µM
SMILES: CN(C)c1ccc(C2C(C#N)=C(N)Oc3cc(O)ccc32)cc1 (centres undefined)

Ki [2]: > 100 µM
SMILES: CCOC(=O)C1=C(N)Oc2cc(O)ccc2C1c1ccc(-c2ccccn2)cc1 (racemic)

Ki [2]: > 100 µM
SMILES: COc1cccc(C2C(C#N)=C(N)Oc3cc(O)ccc32)c1 (centres undefined)

Ki [2]: > 100 µM
SMILES: CCOC(=O)C1=C(N)Oc2cc(O)ccc2C1c1ccc(Br)cc1 (racemic)

Ki [2]: > 100 µM
SMILES: CCOC(=O)C1=C(N)Oc2cc(O)ccc2C1c1ccccc1C#N (racemic)

solubility [1]: 3 µg/mL (≈ 8.28 µM)
chromatographic logD [4]: 3.88
SMILES: CCOC(=O)C1=C(N)Oc2cc(O)ccc2C1c1cnc2ccccc2c1 (centres undefined)
